From PubChem BioAssay AID809 (SRMLSC, 2007)
pEC50: −log10 of the molar value. Activity calls are given as the source filed them.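 How the source made its calls: active means EC50 for reversing nicotinamide-shortened yeast lifespan at or below a set limit; inactive means EC50 above that limit.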

These compounds were tested on S. cerevisiae DeaD BB579, nicotinamide rescue growth, OD615 48 h (assay: BB579 yeast growth restoration under nicotinamide – S. cerevisiae, yeast lifespan extension project, dose response (AID 809)).
Summary of the method: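 System: S. cerevisiae DeaD strain BB579 / Medium: Glucose-containing restrictive synthetic medium (CSMM-D), shifted from galactose / Schedule: 4 h pre-incubation, 48 h exposure at 30 °C / Technique: optical density at 615 nm (absorbance) / Read-out: culture growth as lifespan proxy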

Row | SMILES | EC50 | pEC50
1 | Cc1ccc(NC(=O)Nc2nc(-c3ccc(C)s3)cs2)cc1 | > 10 µM (inactive) | –
2 | O=C1ON=C(c2ccccc2)/C1=C/c1ccc(-c2ccccc2[N+](=O)[O-])o1 | – | 5.42
3 | COc1ccc(NCc2nc3ccccc3n2CCOc2ccccc2)cc1 | – | 5.28
4 | CN1CCN(C(=S)Nc2cc([N+](=O)[O-])ccc2Cl)CC1 | > 10 µM (inactive) | –
5 | CCC(=NCCc1c(C)[nH]c2ccc(C)cc12)C1=C(O)CC(c2ccccc2)CC1=O (configuration not stated) | – | 5.29
6 | Cc1ncc(C23CC4CC(CC(C4)C2)C3)[nH]1 | > 10 µM (inactive) | –
7 | CCOc1cc(Br)c(Br)c(C=Nc2ccc(NC(C)=O)cc2)c1O | – | 5.30
8 | O=C(NCCc1ccccn1)C(F)(F)C(F)(F)C(F)(F)C(F)(F)C(F)(F)C(F)(F)C(F)(F)C(F)F | > 10 µM (inactive) | –
9 | O=C(Nc1nccs1)c1ccc2c(=O)n3c(nc2c1)CCCCC3 | – | 5.11
10 | CCN(CCO)C(=O)C12CCC(C)(C(=O)C1)C2(C)C (configuration not stated) | > 10 µM (inactive) | –
11 | C/C(=N\NC(=O)c1cccc(Cl)c1)C1C(=O)c2ccccc2C1=O | > 10 µM (inactive) | –
12 | COc1c(Br)cc(Br)cc1/C=N/n1c(C)nnc1C | > 10 µM (inactive) | –
13 | CC(C)C(OC(=O)CN1C(=O)COc2ccccc21)C(=O)NC1CCCC1 (configuration not stated) | > 10 µM (inactive) | –
14 | CCC1CCCCN1S(=O)(=O)c1ccc(S(=O)(=O)N(Cc2cccs2)C2CC2)cc1 (configuration not stated) | > 10 µM (inactive) | –
15 | Cc1cc(N=Cc2c(O)ccc3ccccc23)no1 | – | 5.26
16 | COc1ccc2c(=O)c3c(=O)n(Cc4ccco4)c(-c4ccco4)nc3oc2c1 | – | 5.01
17 | CN1C(=O)/C(=C/c2cccn2-c2ccc3ccccc3c2)C(=O)NC1=S | – | 5.24
18 | O=C(N/N=C/c1ccccc1)c1c(O)c2ccccc2[nH]c1=O | – | 6.24
19 | CCOC(=O)C1=C(N)OC2=C(C(=O)CCC2)C1c1sccc1C (configuration not stated) | – | 5.03
20 | N#Cc1c(-c2ccccc2)c(-c2ccccc2)nn(CC(=O)NNC(=O)Nc2ccccc2)c1=O | > 10 µM (inactive) | –
21 | COc1ccc(/C(O)=C/C(=O)C(=O)Nc2c(C)n(C)n(-c3ccccc3)c2=O)cc1 | – | 5.23
22 | COC(=O)/C(=C/c1cn(C)c2ccccc12)[N+](=O)[O-] | – | 5.65

Row | SMILES | EC50 | pEC50
23 | Cc1ccc(CNc2nc3ccccc3s2)s1 | > 10 µM (inactive) | –
24 | COc1ccc(-c2cc(N)n(S(=O)(=O)c3c(F)c(F)c(F)c(F)c3F)n2)cc1OC | – | 5.16
25 | Cc1ccnc(-n2c(C)cc(/C=C3\C(=O)NC(=S)N(C)C3=O)c2C)c1 | > 10 µM (inactive) | –
26 | Oc1ccc2ccccc2c1C=Nc1ccc(N2CCOCC2)cc1 | > 10 µM (inactive) | –
27 | N#Cc1ccc(-c2ccc(OCC(=O)NCCc3ccccc3)cc2)cc1 | > 10 µM (inactive) | –
28 | CN(c1ccccc1)c1nc2ccsc2c(=O)s1 | > 10 µM (inactive) | –
29 | CCn1ncc(/C=N/NC(=O)c2ccc3c(c2)OCO3)c1C | > 10 µM (inactive) | –
30 | O=C1C(C2=C(O)c3ccccc3C2=O)=Nc2ccccc21 | – | 5.77
31 | NC(=S)N/N=C/c1coc2cc(Cl)ccc2c1=O | – | 5.31
32 | COc1cc(OC)cc(-c2nc3ccccc3c(=O)n2OC(=O)c2ccccc2C)c1 | > 10 µM (inactive) | –
33 | CCn1c(=O)c2c(O)cc(=O)oc2c2ccccc21 | – | > 7.11
34 | Cc1nn(-c2c(Cl)cc(Cl)cc2Cl)c(=O)c2ccccc12 | – | 5.20
35 | CCc1ccc(C(=O)CN2C(=O)NC(C)(CCc3ccccc3)C2=O)cc1 (configuration not stated) | > 10 µM (inactive) | –
36 | Cc1c(O)c(S(=O)c2ccccc2)c(=O)n(-c2ccccc2)c1-c1ccccc1 (configuration not stated) | – | 5.36
37 | O=C1C(=C(O)c2ccccc2)C(=O)c2ccccc21 | > 10 µM (inactive) | –
38 | O=C(O)Cc1ccc(N=Cc2c(O)ccc3ccccc23)cc1 | – | 5.41
39 | CC1CCCCC1NC(=O)/C(C#N)=C/c1ccccc1F (configuration not stated) | – | 5.15
40 | O=C(Nc1scc(-c2ccc(F)cc2)c1C(=O)O)c1ccco1 | – | 5.50
41 | O=C(NCc1ccc(Cl)cc1)c1ccccc1CCc1ccccc1 | – | 5.10
42 | CC(C)n1c(-c2ccccc2F)n[nH]c1=S | > 10 µM (inactive) | –
43 | c1cncc(-c2nn[nH]n2)c1 | > 10 µM (inactive) | –
44 | CCCCCC1CC1C(=O)N/N=C/c1ccc(N(C)C)cc1 (configuration not stated) | > 10 µM (inactive) | –

Row | SMILES | EC50 | pEC50
45 | CC(C)c1nnc(NC(=O)c2c(O)c3cccc4c3n(c2=O)CCC4)s1 | – | 5.37
46 | CCCC(=Nc1ccc(N)cc1)C1=C(O)C(C(=O)OC)C(C)(C)CC1=O (configuration not stated) | – | 5.05
47 | CC(=O)Nc1c(O)nc(SCc2ccccc2C#N)[nH]c1=O | > 10 µM (inactive) | –
48 | CC1=C(C#N)C2C(/C1=N/O)C2(C)C (configuration not stated) | > 10 µM (inactive) | –
49 | CC(C)OCCCNS(=O)(=O)c1ccc2ccccc2c1 | > 10 µM (inactive) | –
50 | O=c1c2ccccc2sn1-c1ccccc1 | > 10 µM (inactive) | –
51 | CC(=NCCc1c(C)[nH]c2ccc(C)cc12)C1=C(O)CC(c2ccccc2)CC1=O (configuration not stated) | – | 5.11
52 | COc1cccc(/C=C/C(=O)c2c(O)cc(C)oc2=O)c1O | > 10 µM (inactive) | –
53 | CN(C)C=C1C(=O)N(C2CCCCC2)C(=O)N(C2CCCCC2)C1=O | – | 5.16
54 | Cc1cc(C)n(-c2ccc(OCC(=O)O)nn2)n1 | > 10 µM (inactive) | –
55 | Cc1[nH]n(-c2ccccc2)c(=O)c1N=Nc1nccs1 | – | 5.22
56 | CC(=C1C(=O)c2ccccc2C1=O)N1CCN(c2ccccn2)CC1 | – | 5.14
57 | Cc1ccc2nc(N3C(=O)C(O)=C(C(=O)c4ccco4)C3c3cccs3)sc2c1 (configuration not stated) | – | 5.18
58 | CCOC(=O)c1c(C)oc2c1c(C(c1cccnc1)N1CCCCC1)c(O)c1ccccc12 (configuration not stated) | > 10 µM (inactive) | –
59 | COc1ccc(N(C(=O)C(C)C)S(=O)(=O)c2ccc(Cl)cc2)cc1 | > 10 µM (inactive) | –
60 | COc1ccc2c(=O)c3c(=O)n(Cc4ccco4)c(-c4ccc(C)cc4)nc3oc2c1 | – | 5.17
61 | O=C1CC(c2ccccc2)CC(O)=C1C=NCCN1CCN(C(=O)Nc2ccccc2)CC1 (configuration not stated) | – | 5.18
62 | COc1ccc(/C=N/NC(=O)c2csc(-n3nc(C)cc3C(F)(F)F)n2)cc1 | > 10 µM (inactive) | –
63 | CCOC(=O)C1=C(C)Nc2nc(=S)[nH]n2C1c1ccc(Cl)cc1 (configuration not stated) | – | 5.26
64 | O=[N+]([O-])c1cc(S(=O)(=O)N2CCCCCC2)ccc1F | – | 5.29
65 | Cc1ccsc1C(=O)Nc1nnc(-c2ccco2)o1 | – | 5.03
66 | O=C(NCc1ccco1)c1c(O)c2cccc3c2n(c1=O)CCC3 | – | 5.22

Row | SMILES | EC50 | pEC50
67 | O=C1Nc2cc(Cl)c(Cl)cc2N(O)N1c1cc(Cl)cc(Cl)c1 | > 10 µM (inactive) | –
68 | CC1(C)Cc2ccccc2-c2nnc(SCC(=O)Nc3ccc4c(c3)OCO4)n21 | > 10 µM (inactive) | –
69 | CC(=O)Oc1ccccc1N1C(=O)c2ccc(C(=O)O)cc2C1=O | > 10 µM (inactive) | –
70 | O=C(Nc1ccc(Br)cn1)c1cccc(-c2cc3ccccc3oc2=O)c1 | > 10 µM (inactive) | –
71 | CC(C)(C)C(=O)Cn1c(=N)n(Cc2ccccc2)c2ccccc21 | – | 5.03
72 | CCOC(=O)CS(=O)(=O)c1nc(-c2ccc(F)cc2)cc(C(F)(F)F)n1 | – | 5.24
73 | COc1ccccc1CNC(=O)C(CCSC)NS(=O)(=O)c1ccc2c(c1)oc(=O)n2C (configuration not stated) | > 10 µM (inactive) | –
74 | CCn1cc(C(=O)O)c(=O)c2ccc(C)nc21 | – | 5.44
75 | CCCCSc1[nH]c(=O)c(C(=O)OCC)cc1C#N | – | 5.19
76 | C/C(=N\NC(=O)c1ccccc1O)C1C(=O)c2ccccc2C1=O | – | > 7.11
77 | Cc1ccc(NC(=O)C2C(=O)N(C)c3ccccc32)cc1 (configuration not stated) | > 10 µM (inactive) | –
78 | Cc1n[nH]c(=O)n1-c1cccc(C(F)(F)F)c1 | > 10 µM (inactive) | –
79 | CCCc1cc(=O)oc2cc(C)c(CN3CCCC3)c(O)c12 | – | 5.21
80 | CC(C)c1ccc(C2=C(O)c3ccccc3C(=O)C2=O)cc1 | > 10 µM (inactive) | –
81 | Cc1ccc(C(=O)OC2=CC(=O)CC(C)(C)C2)cc1 | – | 5.53
82 | CNC(=S)NC1CC2CCCC(C1)N2Cc1ccco1 (configuration not stated) | > 10 µM (inactive) | –
83 | CC(=Nc1ccc2c(c1)nc(CO)n2C)C1=C(O)CC(C)(C)CC1=O | > 10 µM (inactive) | –
84 | O=[N+]([O-])c1cc2oc3c(c2c(C=NCc2ccccc2)c1O)CCCC3 | – | 5.59
85 | COC(=O)C1=C(N)OC2=C(C(=O)CC(C)(C)C2)C1c1cccs1 (configuration not stated) | – | 5.05
86 | CCCn1[nH]cc(SC)c(=O)c1=O | – | 5.06
87 | CC1=CN2C(=N)/C(=C/c3ccc([N+](=O)[O-])o3)C(=O)N=C2S1 | – | 5.17
88 | C=CS(=O)(=O)c1ccc(Oc2ccc(S(=O)(=O)C=C)cc2)cc1 | – | 5.15

Row | SMILES | EC50 | pEC50
89 | O=C(NCc1ccco1)c1cc(C(=O)C2CCCCC2)c[nH]1 | > 10 µM (inactive) | –
90 | CCCc1[nH]nc2c1C(c1ccc(Br)s1)C(C#N)=C(N)O2 (configuration not stated) | – | 5.18
91 | CC1(C)CC(=O)c2sc(NS(C)(=O)=O)nc2C1 | > 10 µM (inactive) | –
92 | COc1cccc(CSc2nc3ccccc3cc2C=O)c1 | – | 5.05
93 | O=C(O)c1ccc(O)c(N2C(=O)Nc3ccccc3N2O)c1 | > 10 µM (inactive) | –
94 | CCCCCOC(=O)CSc1nc2c(c(=O)[nH]c(=O)n2C)n1CCc1ccccc1 | > 10 µM (inactive) | –
95 | CCCCC(=Nc1ccccc1OC)C1=C(O)CC(c2ccccc2)CC1=O (configuration not stated) | – | 5.35
96 | CC(c1ccccc1)N1CCn2c(nc3cc(NC(=O)c4cccs4)ccc32)C1 (configuration not stated) | – | 5.15
97 | COc1ccc(OC)c(NC(=S)N2CCN(C/C=C/c3ccccc3)CC2)c1 | > 10 µM (inactive) | –
98 | Cc1cc(C)n2cc(CSc3nnc(N)s3)nc2n1 | > 10 µM (inactive) | –
99 | CCCCn1c(/N=C/c2ccccc2NS(=O)(=O)c2ccc(C)cc2)nc2ccccc21 | – | 5.45
100 | O=C(NC(=S)Nc1nc2c(s1)CSc1ccccc1-2)c1ccccc1 | > 10 µM (inactive) | –
101 | CC1CCCCN1C(=S)Nc1ccc2nc3n(c(=O)c2c1)CCCCC3 (configuration not stated) | – | 5.06
102 | O=C(Cn1nc(Cl)nc1Cl)c1cc2ccccc2oc1=O | > 10 µM (inactive) | –
103 | CCc1nnc(N2C(=O)c3ccc(Oc4ccc([N+](=O)[O-])cc4)cc3C2=O)s1 | > 10 µM (inactive) | –
104 | CCc1[nH]nc2c1C(c1ccc(Br)s1)C(C#N)=C(N)O2 (configuration not stated) | – | 5.03
105 | C=C(C)CN(CC)C(=O)COc1ccc(S(=O)(=O)Nc2ccc(OC)cc2)cc1 | > 10 µM (inactive) | –
106 | O=C(COc1ccc2ccccc2c1)Nc1cccc(C(=O)Nc2ccccc2C(=O)O)c1 | – | 5.08
107 | CC(=C1C(=O)c2ccccc2C1=O)N1CCN(C/C=C/c2ccccc2)CC1 | > 10 µM (inactive) | –
